Experimental data: article PMC2741613 (Journal of the American Chemical Society, 2009)

Legend:
[1] = test system: tyrosine phosphorylation of EGFR in PTP1B−/− mouse embryo fibroblast cells; test: EGF-stimulated EGFR phosphorylation in cells; type: cell-based; settings: 2 hr, then EGF 2 ng/ml 10 min, relative to DMSO
Summary of the method: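 PTP1B−/− mouse embryo fibroblasts were given test compound for 2 hr, then EGF 2 ng/mL for 10 min. Lysis in HEPES pH 7.4 buffer with pervanadate, fluoride and protease inhibitors, cleared at 15,000 rpm for 10 min, protein by BCA. EGFR immunoprecipitated from 1 mg lysate (4 °C, 2 h; protein A/G 2 h). SDS-PAGE, anti-pTyr immunoblot, ECL detection.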

[2] = molecular target: T1, VHX (Homo sapiens, UniProt Q9NRW4); test: PTP activity assay with pNPP, VHX; type: biochemical
T1 sequence (Q9NRW4 1-184): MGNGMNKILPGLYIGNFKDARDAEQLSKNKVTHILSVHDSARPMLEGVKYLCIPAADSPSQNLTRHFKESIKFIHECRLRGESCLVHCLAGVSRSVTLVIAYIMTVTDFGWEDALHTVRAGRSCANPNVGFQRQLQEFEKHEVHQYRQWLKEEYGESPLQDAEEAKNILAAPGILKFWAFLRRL
Summary of the method: (§1)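 Reactions started by adding enzyme to mixtures with various pNPP and test-compound concentrations. Rates were fitted with an enzyme-kinetics model for Ki.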

[3] = molecular target: LAR (Homo sapiens, UniProt P10586); test: PTP activity assay with pNPP, LAR; type: biochemical
Summary of the method: as §1

[4] = molecular target: T2, SHP2 (Homo sapiens, UniProt Q06124); test: PTP activity assay with pNPP, SHP2; type: biochemical
T2 sequence (Q06124 1-593): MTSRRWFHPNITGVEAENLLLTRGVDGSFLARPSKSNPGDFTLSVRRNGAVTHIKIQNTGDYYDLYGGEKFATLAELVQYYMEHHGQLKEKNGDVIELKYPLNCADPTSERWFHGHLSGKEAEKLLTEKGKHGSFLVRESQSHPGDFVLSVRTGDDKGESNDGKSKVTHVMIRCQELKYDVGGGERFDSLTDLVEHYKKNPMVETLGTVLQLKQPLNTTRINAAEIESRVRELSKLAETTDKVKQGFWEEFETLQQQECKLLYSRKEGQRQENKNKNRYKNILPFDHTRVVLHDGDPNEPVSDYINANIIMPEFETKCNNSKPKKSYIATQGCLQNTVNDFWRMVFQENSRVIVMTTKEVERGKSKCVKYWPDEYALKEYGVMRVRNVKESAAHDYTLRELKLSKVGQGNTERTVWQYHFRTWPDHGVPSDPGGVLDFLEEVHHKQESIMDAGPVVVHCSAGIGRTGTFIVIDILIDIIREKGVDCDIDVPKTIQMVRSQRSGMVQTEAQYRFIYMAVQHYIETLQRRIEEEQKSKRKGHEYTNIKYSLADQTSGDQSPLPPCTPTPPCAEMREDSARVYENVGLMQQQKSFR
Summary of the method: as §1

[5] = molecular target: T3, Lyp (Homo sapiens, UniProt Q9Y2R2); test: PTP activity assay with pNPP, Lyp; type: biochemical
T3 sequence (Q9Y2R2 1-807): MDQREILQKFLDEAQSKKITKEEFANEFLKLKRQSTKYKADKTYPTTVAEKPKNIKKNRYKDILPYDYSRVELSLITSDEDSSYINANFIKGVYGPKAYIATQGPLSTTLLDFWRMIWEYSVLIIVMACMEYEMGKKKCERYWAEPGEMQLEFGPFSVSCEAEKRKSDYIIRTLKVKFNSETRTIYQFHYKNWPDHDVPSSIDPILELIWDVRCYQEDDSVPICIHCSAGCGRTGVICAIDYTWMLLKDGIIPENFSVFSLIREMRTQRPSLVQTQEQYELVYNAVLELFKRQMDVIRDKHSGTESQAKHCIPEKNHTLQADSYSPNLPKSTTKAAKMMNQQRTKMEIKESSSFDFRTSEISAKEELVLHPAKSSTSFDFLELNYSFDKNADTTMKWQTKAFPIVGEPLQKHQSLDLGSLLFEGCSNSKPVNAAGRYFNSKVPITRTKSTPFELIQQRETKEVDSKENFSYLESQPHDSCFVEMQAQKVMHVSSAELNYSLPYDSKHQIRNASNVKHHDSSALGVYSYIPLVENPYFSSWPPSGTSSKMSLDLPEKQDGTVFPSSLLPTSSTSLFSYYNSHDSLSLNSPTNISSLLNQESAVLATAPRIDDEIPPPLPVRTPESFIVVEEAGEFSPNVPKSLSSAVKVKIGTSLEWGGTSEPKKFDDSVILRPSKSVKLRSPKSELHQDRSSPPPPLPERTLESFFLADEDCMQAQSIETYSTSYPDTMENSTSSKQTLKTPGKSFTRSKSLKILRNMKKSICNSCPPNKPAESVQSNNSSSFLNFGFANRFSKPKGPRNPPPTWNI

[6] = molecular target: VHR (Homo sapiens, UniProt P51452); test: PTP activity assay with pNPP, VHR; type: biochemical
Summary of the method: as §1

[7] = molecular target: T4, TC-PTP (Homo sapiens, UniProt P17706); test: TC-PTP-catalyzed pNPP hydrolysis inhibition; type: biochemical
T4 sequence (P17706 1-415): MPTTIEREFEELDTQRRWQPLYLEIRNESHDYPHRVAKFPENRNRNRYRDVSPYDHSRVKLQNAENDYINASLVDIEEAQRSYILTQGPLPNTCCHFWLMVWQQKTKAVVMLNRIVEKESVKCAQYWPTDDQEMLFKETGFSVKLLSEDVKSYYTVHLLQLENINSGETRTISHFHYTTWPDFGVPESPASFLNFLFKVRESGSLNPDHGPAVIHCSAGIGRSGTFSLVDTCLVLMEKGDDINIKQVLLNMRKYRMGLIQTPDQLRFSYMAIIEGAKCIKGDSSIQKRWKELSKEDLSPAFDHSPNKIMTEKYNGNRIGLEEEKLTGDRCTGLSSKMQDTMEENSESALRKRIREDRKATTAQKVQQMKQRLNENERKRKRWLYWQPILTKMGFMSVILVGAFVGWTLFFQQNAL
Summary of the method: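 IC50: enzyme added last (10 nM or 0.4 nM final) to 2 mM pNPP (Km) plus varied test compound, 30 min at room temperature, NaOH quench, A405. Reversibility: enzyme preincubated with test compound 30 min before pNPP. Mode/Ki: 0.4 nM enzyme, varied pNPP and inhibitor, kinetic fit.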

Chain of LAR (P10586 30-1907, species assumed): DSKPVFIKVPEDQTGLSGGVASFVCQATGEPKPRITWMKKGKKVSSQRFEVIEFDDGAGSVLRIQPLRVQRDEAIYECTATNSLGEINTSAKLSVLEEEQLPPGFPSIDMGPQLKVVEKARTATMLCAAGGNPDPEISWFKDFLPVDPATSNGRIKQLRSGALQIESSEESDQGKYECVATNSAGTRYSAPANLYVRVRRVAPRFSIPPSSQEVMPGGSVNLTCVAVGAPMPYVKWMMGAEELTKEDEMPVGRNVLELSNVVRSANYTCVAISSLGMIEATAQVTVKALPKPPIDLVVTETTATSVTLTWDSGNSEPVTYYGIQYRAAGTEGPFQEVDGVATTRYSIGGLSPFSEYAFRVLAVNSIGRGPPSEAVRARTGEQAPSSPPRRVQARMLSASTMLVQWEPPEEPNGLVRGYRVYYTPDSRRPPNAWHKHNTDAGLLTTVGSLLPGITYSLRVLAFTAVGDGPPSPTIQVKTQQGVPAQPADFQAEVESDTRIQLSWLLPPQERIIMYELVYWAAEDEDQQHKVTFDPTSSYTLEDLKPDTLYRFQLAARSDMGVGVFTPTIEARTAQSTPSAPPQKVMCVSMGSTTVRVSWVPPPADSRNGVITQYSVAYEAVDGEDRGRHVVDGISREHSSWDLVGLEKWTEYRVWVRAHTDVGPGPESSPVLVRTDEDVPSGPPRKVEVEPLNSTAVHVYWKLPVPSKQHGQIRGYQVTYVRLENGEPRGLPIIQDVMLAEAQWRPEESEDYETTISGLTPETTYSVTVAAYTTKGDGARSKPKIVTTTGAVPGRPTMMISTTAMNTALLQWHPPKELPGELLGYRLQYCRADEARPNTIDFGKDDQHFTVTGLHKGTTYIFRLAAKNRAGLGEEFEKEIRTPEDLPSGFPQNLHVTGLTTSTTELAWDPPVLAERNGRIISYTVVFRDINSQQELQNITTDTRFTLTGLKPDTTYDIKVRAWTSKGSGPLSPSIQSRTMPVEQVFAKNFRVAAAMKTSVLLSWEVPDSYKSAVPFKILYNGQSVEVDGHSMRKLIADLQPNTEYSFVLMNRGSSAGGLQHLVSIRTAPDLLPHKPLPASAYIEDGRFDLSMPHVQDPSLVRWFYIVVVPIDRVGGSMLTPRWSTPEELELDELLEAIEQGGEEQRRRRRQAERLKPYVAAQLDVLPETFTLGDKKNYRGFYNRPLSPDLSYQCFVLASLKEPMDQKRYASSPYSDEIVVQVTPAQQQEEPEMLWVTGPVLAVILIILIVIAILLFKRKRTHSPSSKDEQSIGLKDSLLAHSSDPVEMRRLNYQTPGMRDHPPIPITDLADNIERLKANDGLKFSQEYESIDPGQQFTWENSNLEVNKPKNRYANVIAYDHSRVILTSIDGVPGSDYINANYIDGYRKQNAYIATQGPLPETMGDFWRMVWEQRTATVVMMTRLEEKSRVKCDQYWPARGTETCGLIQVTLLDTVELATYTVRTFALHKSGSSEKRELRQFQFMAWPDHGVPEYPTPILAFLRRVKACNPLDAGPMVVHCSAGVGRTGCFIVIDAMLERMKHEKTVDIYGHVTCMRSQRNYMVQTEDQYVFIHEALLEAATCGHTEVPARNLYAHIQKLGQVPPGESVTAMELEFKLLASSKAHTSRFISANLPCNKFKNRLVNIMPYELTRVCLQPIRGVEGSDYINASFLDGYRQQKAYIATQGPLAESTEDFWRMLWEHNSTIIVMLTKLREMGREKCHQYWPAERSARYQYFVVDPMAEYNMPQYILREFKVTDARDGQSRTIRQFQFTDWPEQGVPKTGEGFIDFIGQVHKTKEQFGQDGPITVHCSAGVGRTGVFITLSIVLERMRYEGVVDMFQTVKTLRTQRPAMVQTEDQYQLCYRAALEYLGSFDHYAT
Chain of VHR (P51452 whole entry, species assumed): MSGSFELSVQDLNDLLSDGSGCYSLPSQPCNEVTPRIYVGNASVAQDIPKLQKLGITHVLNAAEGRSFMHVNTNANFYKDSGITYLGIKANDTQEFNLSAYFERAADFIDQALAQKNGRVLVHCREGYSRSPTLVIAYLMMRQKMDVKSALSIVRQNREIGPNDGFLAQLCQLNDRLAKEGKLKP

SMILES: CCc1ccc(C(=O)NCCCC[C@H](NC(=O)[C@H](Cc2ccc(C(F)(F)P(=O)(O)O)cc2)NC(=O)[C@H](Cc2ccccc2)NC(=O)CO[C@H]2C[C@@H](C)CC[C@@H]2C(C)C)C(N)=O)cc1 [Compound 8]
- increase in EGFR phosphorylation ([1]; 5 nM): ~2 fold
- increase in EGFR phosphorylation ([1]; 50 nM): 5.0 fold
- Ki [2]: > 1000 nM
- Ki [3]: > 1000 nM
- Ki [4]: > 1000 nM
- Ki [5]: > 1000 nM
- Ki [6]: > 1000 nM
- reversibility of TC-PTP inhibition ([7]; IC50 without or with 30 min preincubation): reversible
- mode of TC-PTP inhibition ([7]; Lineweaver-Burk analysis, pNPP): competitive
- Ki ([7]; TC-PTP, pNPP substrate): 4.3 ± 0.2 nM
